Values after ≈ are worked out from the molar mass of the structure shown. Active and inactive are the calls of the source. The calls are words filed in the database; no cut-off is given here.

Usually solubility stands for the dissolved amount per volume that the medium holds. Lower therefore signals a poorly soluble substance. In general, AUC(0-t) refers to the area under the concentration-time curve up to a stated or last time point. Low values mean low exposure, high ones high exposure. A word on the AUC(0-inf): it is total exposure, with the tail of the curve extrapolated. Higher therefore signals high exposure. A word on the clearance: it is a measure of how efficiently the substance is removed, as volume per time. A low value points to inefficient removal. The term Cmax denotes the peak of the concentration-time curve. The IC50 is the concentration at which inhibition is half-maximal.

Data set [1] concerns HEK293. In words: Effect on Nfr2 mRNA expression in HEK293 cells harboring Keap1 at 200 to 1000 nM after 48 hrs by quantitative RT-PCR analysis. Format: functional, cell-based. The note with it: Homo sapiens. Put shortly:
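HEK293 cells treated in triplicate at 200 or 1000 nM for 48 h; Nrf2 mRNA relative to GAPDH by quantitative RT-PCR using the 2−ΔΔCt method; mean ± SD from three experiments.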

The target of data set [2] is Kelch-like ECH-associated protein 1 (Homo sapiens) (UniProt Q14145). In words: Inhibition of Keap1/Nrf2 (unknown origin) interaction transfected in HEK293 cells assessed as upregulation of HO-1 mRNA expression at 200 to 1000 nM after 48 hrs by quantitative RT-PCR analysis. The format is cell-based. An outline of the steps: (§1)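 HEK293 cells (ATCC; high-glucose DMEM, 10% FBS) were treated in triplicate for 48 h. For the reporter read-out, cells were transfected with an ARE-dependent luciferase plasmid and luciferase activity was measured. For mRNA, total RNA was extracted with TRIzol and reverse transcribed, and target transcripts were quantified by qRT-PCR relative to GAPDH using the 2−ΔΔCt method. Three independent experiments, mean ± SD.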
Kelch-like ECH-associated protein 1 (Homo sapiens), sequence (Q14145 whole entry): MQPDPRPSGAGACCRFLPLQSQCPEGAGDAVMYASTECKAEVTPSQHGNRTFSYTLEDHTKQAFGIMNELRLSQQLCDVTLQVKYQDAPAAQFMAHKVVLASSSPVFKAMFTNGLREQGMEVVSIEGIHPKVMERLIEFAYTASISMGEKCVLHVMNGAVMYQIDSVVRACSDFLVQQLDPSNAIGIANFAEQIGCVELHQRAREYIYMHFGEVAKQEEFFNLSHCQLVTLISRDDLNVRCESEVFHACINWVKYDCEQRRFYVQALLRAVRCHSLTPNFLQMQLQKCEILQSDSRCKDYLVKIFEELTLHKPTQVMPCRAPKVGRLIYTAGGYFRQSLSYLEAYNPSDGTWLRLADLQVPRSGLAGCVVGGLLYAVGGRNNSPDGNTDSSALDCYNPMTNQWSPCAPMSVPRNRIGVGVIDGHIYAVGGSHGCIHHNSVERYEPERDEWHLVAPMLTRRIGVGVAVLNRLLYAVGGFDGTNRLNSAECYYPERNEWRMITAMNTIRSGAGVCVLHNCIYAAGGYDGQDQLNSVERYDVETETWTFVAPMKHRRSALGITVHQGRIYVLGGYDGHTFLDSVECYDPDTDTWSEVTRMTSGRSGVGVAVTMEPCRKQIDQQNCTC

Data set [3] in a line: Solubility of compound in saline at 100 uM at pH 7.4 by HPLC analysis. The format is physicochemical. An outline of the steps:
(§2)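 Solubility was determined by an established HPLC method, in saline alone or in saline containing 1% 1,3-propylene glycol and 1% Tween 80.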

Data set [4] is described as follows: Solubility of compound in saline containing 1% 1,3-propylene glycol/ 1% Tween 80 at 100 uM at pH 7.4 by HPLC analysis. Format: physicochemical. An outline of the steps:
as §2

Data set [5] concerns the target Kelch-like ECH-associated protein 1 (Homo sapiens) (UniProt Q14145). In words: Inhibition of Keap1/Nrf2 (unknown origin) interaction transfected in HEK293 cells assessed as activation of Nrf2 at 200 to 1000 nM after 48 hrs by ARE-driven luciferase reporter gene assay. The format is cell-based. Put shortly:
as §1
Background: Reporter assays use an easily measured gene product as a stand-in for the process of interest.

Data set [6] deals with T1, Inhibitor of nuclear factor kappa-B kinase subunit beta (Homo sapiens) (UniProt O14920).
T1 sequence (whole entry): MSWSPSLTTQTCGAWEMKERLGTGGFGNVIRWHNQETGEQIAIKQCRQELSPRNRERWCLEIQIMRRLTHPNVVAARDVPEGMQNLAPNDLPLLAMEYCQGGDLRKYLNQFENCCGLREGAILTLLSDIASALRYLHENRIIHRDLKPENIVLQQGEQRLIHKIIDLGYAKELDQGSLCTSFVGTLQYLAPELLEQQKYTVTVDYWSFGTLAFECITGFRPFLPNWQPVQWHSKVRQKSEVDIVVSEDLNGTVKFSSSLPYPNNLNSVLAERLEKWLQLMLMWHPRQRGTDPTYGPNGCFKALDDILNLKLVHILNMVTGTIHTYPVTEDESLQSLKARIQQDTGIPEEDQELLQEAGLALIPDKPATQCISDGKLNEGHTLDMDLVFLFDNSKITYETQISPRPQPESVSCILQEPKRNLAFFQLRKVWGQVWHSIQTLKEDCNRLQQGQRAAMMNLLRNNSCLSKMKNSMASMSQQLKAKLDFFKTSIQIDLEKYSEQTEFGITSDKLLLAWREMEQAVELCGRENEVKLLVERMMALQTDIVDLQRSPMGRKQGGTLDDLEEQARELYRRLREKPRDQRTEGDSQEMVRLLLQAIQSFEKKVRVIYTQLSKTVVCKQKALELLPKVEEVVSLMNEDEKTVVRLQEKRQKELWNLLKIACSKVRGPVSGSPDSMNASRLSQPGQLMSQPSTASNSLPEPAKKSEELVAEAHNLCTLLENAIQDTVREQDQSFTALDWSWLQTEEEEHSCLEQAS
The data set is described as follows: Inhibition of IKKbeta (unknown origin) transfected in HEK293 cells assessed as reduction in TNFalpha-induced upregulation of iNOS mRNA expression at 200 to 1000 nM administered 6 hrs after TNFalpha stimulation measured for 24 hrs by quantitative RT-PCR analysis. The format is cell-based. An outline of the steps: (§3)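 HEK293 cells pretreated with TNF-α (10 ng/mL) for 6 h, then given compound at 200 or 1000 nM for 24 h, in triplicate; iNOS, COX2 and MCP-1 mRNA relative to GAPDH by quantitative RT-PCR, 2−ΔΔCt method; mean ± SD from three experiments.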

Data set [7] concerns the target T1, Inhibitor of nuclear factor kappa-B kinase subunit beta (Homo sapiens). In words: Inhibition of IKKbeta (unknown origin) transfected in HEK293 cells assessed as reduction in TNFalpha-induced upregulation of COX2 mRNA expression at 200 to 1000 nM administered 6 hrs after TNFalpha stimulation measured for 24 hrs by quantitative RT-PCR analysis. Format: cell-based. An outline of the steps: as §3

Data set [8] shares this target. In words: Inhibition of IKKbeta (unknown origin) transfected in HEK293 cells assessed as reduction in TNFalpha-induced upregulation of MCP1 mRNA expression at 200 to 1000 nM administered 6 hrs after TNFalpha stimulation measured for 24 hrs by quantitative RT-PCR analysis. Format: cell-based. An outline of the steps: as §3
Data set [9] is described as follows: AUC (0 to t) in Sprague-Dawley rat at 10 mg/kg, iv measured up to 24 hrs by LC-MS/MS analysis. The conditions noted are these: in vivo. Details: dose 10 mg/kg, time < 24 hr, route intravenous. The format is ADME, organism-based. An outline of the steps:
(§4)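 Rats dosed intravenously at 10 mg/kg; blood drawn from suborbital vein at 0, 2, 5, 15, 30, 60 min and 1.5, 2, 4, 6, 8, 12, 24 h; plasma levels by LC-MS/MS; parameters from concentration–time profiles, mean ± SD, n = 3.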

The nature of data set [10]: AUC (0 to infinity) in Sprague-Dawley rat at 10 mg/kg, iv measured up to 24 hrs by LC-MS/MS analysis. Set-up: dose 10 mg/kg, route intravenous, time infinity. The format is ADME, organism-based. The note with it: in vivo. Put shortly:
as §4

Data set [11] is described as follows: Clearance in Sprague-Dawley rat at 10 mg/kg, iv measured up to 24 hrs by LC-MS/MS analysis. Format: ADME, organism-based. The conditions noted are these: in vivo. Put shortly:
as §4

Data set [12] can be described thus: Volume of distribution at steady state in Sprague-Dawley rat at 10 mg/kg, iv measured up to 24 hrs by LC-MS/MS analysis. Format: ADME, organism-based. The note with it: in vivo, read-out: Vdss. Put shortly: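 Rats received a single 10 mg/kg i.v. dose. Blood was drawn from the suborbital vein at 0, 2, 5, 15, 30 and 60 min and at 1.5, 2, 4, 6, 8, 12 and 24 h, and plasma was analyzed by LC-MS/MS. n = 3, mean ± SD.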

Data set [13] is described as follows: Cmax in Sprague-Dawley rat at 10 mg/kg, iv measured up to 24 hrs by LC-MS/MS analysis. The format is ADME, organism-based. Set-up: dose 10 mg/kg, route intravenous. The conditions noted are these: in vivo. Put shortly: as §4
In data set [14] the test system is HEK293. The data set is described as follows: Cytotoxicity against HEK293 cells assessed as reduction in cell viability after 24 hrs by MTT assay. Format: cell-based. The conditions noted are these: Homo sapiens, HEK293, 24 h. Put shortly:
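HEK293 or H9C2 cells grown in high-glucose DMEM with 10% FBS, exposed to compound for 24 h; viability by MTT, IC50 calculated.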
(Tetrazolium dyes change colour on reduction, which living cells bring about.)

The target in data set [15] is T1, Inhibitor of nuclear factor kappa-B kinase subunit beta (Homo sapiens). In words: Inhibition of IKKbeta (unknown origin) transfected in HEK293 cells assessed as mitigation of TNFalpha-induced increase in ratio of nuclear to cytosolic p65 at 200 to 1000 nM administered 6 hrs after TNFalpha stimulation measured for 24 hrs by Western blot method. The format is cell-based. An outline of the steps:
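HEK293 cells pretreated with TNF-α (10 ng/mL) for 6 h, then given compound at 200 or 1000 nM for 24 h, in triplicate; nuclear and cytosolic p65, iNOS and COX2 protein by western blot; mean ± SD from three experiments.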
(In western blotting, separated proteins are transferred to a membrane and probed.)

`COC(=O)[C@]12CCC(C)(C)C[C@H]1[C@H]1C(=O)C=C3[C@@]4(C)C=C(C#N)C(=O)C(C)(C)[C@@H]4CC[C@@]3(C)[C@]1(C)CC2` [BARDOXOLONE METHYL]: the result in the data set on HEK293 [1] was inactive. The inhibition result in [2], in data set [5], in data set [6], in data set [7], in data set [8] and in data set [15] was “Active” each time. Further, the solubility result in data set [3] (buffer, pH 7.4, 100 µM) was “Insoluble”; in data set [4] (buffer, pH 7.4, 100 µM), “Insoluble”. For the same molecule, the AUC(0-t) at 24 h in [9] is 2060 ng·h/mL. The AUC(0-inf) in data set [10] was determined as 2180 ng·h/mL. The molecule further showed a clearance in data set [11] of 78 mL/min/kg. Further, the Vd in data set [12] is 29.1 L/kg. Also, the peak level in data set [13] (Cmax) was 5020 ng/mL. Further, the IC50 in the data set with HEK293 [14] is 2.2 µM.

Turning to `COC(=O)[C@@H](N)CCC(=O)Nc1ccc(COC2=C(C#N)[C@H](O)[C@]3(C)C4=CC(=O)[C@@H]5[C@@H]6CC(C)(C)CC[C@]6(C(=O)OC)CC[C@@]5(C)[C@]4(C)CC[C@H]3C2(C)C)cc1`, in the data set on HEK293 [1], the outcome was inactive. In addition, the inhibition entry in data set [2], in data set [5], in data set [6], in data set [7], in data set [8] and in data set [15] was “Active” in each case. For the same molecule, the solubility at 100 µM came to 8.9 µg/mL (≈ 0.0115 mM) in [3] (saline, pH 7.4) and 12200 µg/mL (≈ 15.8 mM) in data set [4] (saline containing 1% 1,3-propylene glycol/1% Tween 80, pH 7.4). Also, in data set [9], the AUC(0-t) at 24 h was determined as 509 ng·h/mL. The molecule also showed an AUC(0-inf) in data set [10] of 531 ng·h/mL. In addition, the clearance in data set [11] is 340 mL/min/kg. Besides, the Vd in [12] came out at 35.1 L/kg. Further, the Cmax in data set [13] was 3020 ng/mL. In addition, the 50% inhibitory concentration (IC50) in the data set on HEK293 [14] amounted to 56.5 µM.

The values are drawn from ChEMBL document CHEMBL4017544 (J Med Chem, 2017).
